From publication PMC10915797 (Molecular Pharmaceutics, 2024) come the findings set out here.

In test [1] the target is recombinant human PD-L1 protein (Homo sapiens, UniProt Q9NZQ7). Briefly: SPR binding affinity. Conditions: read-out: Kd (dissociation rate constant). In a few lines:
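SPR on a CM5 chip at 25 °C. Recombinant human PD-L1 immobilised; surface blocked at pH 8.5. Peptide in HEPES-buffered saline (pH 7.2–7.4, 0.005% P20) at seven concentrations, 1.5625–100 nM, injected at 10 μL/min: 120 s association, 360 s dissociation. Regenerated with glycine pH 2.0 for 15 s. Blank-subtracted sensorgrams fitted to give the dissociation rate constant.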
In general terms: SPR reads the build-up and loss of mass on a sensor chip optically.

Test [2] deals with recombinant murine PD-L1 protein (Mus musculus, UniProt Q9EP73). Put plainly: SPR binding affinity. Conditions: read-out: Kd (dissociation rate constant).
Test [3] deals with U87MG cells. Put plainly: Blocking of tracer cell binding by PD-L1 antibodies. In kind it is cell-based, human. Conditions: U87MG cells pre-incubated with 50 nM antibody, 4 °C, 30 min, then tracer 30 min. Summed up: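 U87MG cells (1 × 10^6 per sample, n = 3) pre-incubated with PBS or 50 nM PD-L1 monoclonal antibody, 4 °C, 30 min, then given 0.1 μCi Al[18F]F-NOTA-PCP1 at 4 °C for 30 min. Washed three times with PBS–0.1% Tween-20. Bound radioactivity gamma-counted and expressed as %ID. Compared with PBS-treated cells by unpaired two-tailed t test.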

Test [4] has as its system U87MG tumors. Put plainly: Micro-PET/CT target engagement of PD-L1 antibodies. In kind it is in vivo, BALB/c nude mice. Particulars: U87MG model. Summed up:
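Female BALB/c nude mice (6–8 weeks, 18.0–23.0 g) carried subcutaneous right-flank U87MG xenografts (6 × 10^6 cells) grown to 100–300 mm3. Atezolizumab given at 0.05–20 mg/kg (n = 3). Imaged 24 or 120 h later: 6.0 ± 0.91 MBq tracer via tail vein, micro-PET/CT at 2 h post-injection under 1.5–2% isoflurane. 3D-OSEM/OP-MAP reconstruction with attenuation correction; manual tumour ROIs; uptake as %ID/cc.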

recombinant human PD-L1 protein, sequence (Q9NZQ7 19-290): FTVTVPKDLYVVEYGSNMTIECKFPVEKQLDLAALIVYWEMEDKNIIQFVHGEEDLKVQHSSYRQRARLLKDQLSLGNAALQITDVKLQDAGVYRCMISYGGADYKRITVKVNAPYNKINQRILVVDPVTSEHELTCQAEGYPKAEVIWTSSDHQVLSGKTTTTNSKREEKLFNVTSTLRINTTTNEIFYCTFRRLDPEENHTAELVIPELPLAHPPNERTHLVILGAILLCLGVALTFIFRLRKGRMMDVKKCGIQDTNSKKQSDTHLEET
recombinant murine PD-L1 protein, sequence (Q9EP73 19-290): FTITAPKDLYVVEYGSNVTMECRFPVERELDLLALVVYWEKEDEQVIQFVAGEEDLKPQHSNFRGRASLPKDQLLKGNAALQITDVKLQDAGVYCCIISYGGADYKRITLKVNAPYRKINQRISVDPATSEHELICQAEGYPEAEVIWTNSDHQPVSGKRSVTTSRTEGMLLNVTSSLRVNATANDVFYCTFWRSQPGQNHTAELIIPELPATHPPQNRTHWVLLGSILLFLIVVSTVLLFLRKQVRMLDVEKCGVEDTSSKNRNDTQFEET

For `CCCC[C@H]1C(=O)N(C)[C@@H](CCCC)C(=O)N[C@@H](CCCNC(=O)CCOCCOCCOCCNC(=O)CN2CCN(CC(=O)O)CCN(CC(=O)O)CC2)C(=O)N[C@H](C(=O)NCC(N)=O)CSCC(=O)N[C@@H](Cc2ccc(O)cc2)C(=O)N(C)[C@@H](C)C(=O)N[C@@H](CC(N)=O)C(=O)N2CCC[C@H]2C(=O)N[C@@H](Cc2c[nH]cn2)C(=O)N[C@@H](CC(C)C)C(=O)N2C[C@H](O)C[C@H]2C(=O)N[C@@H](Cc2c[nH]c3ccccc23)C(=O)N[C@@H](CO)C(=O)N[C@@H](Cc2cn(C)c3ccccc23)C(=O)N1C` [NOTA-PCP1], the koff in test [1] was 0.000593 s⁻¹; in test [2] it was 0.52 s⁻¹.
For AveMab: anti-PD-L1 monoclonal antibody, the “Al[^18F]F-NOTA-PCP1 cell uptake after antibody treatment” value (“Al[^18F]F-NOTA-PCP1 cell uptake” below) in test [3] was found to be 1.40 ± 0.05 %ID.
As to AtzMab: anti-PD-L1 monoclonal antibody, the “Al[^18F]F-NOTA-PCP1 cell uptake” value in test [3] is reported as 1.26 ± 0.05 %ID. In addition, the “tumor Al[^18F]F-NOTA-PCP1 uptake on PET/CT after antibody” value in test [4] (AtzMab 0.05 mg/kg, at 120h, n = 3 (Figure 6B)) worked out at 11.64 ± 1.13 %ID/cc; in test [4] (AtzMab 0.5 mg/kg, at 120h, n = 3 (Figure 6B)), 6.17 ± 0.35 %ID/cc; in test [4] (AtzMab 5 mg/kg, 24 h, n = 3 (Figure 7B)), 2.16 ± 0.20 %ID/cc; in test [4] (AtzMab 5 mg/kg, 120 h, n = 3 (Figure 7B)), 6.91 ± 0.18 %ID/cc; in test [4] (AtzMab 20 mg/kg, 24 h, n = 3 (Figure 7B)), 2.19 ± 0.13 %ID/cc; in test [4] (AtzMab 20 mg/kg, 120 h, n = 3 (Figure 7B)) it was 2.29 ± 0.04 %ID/cc. For the same compound, the “tumor Al[^18F]F-NOTA-PCP1 uptake on PET/CT after antibody” value in test [4] (AtzMab 20 mg/kg, at 120h, n = 3 (Figure 6B)) came to 2.02 ± 0.14 %ID/cc.
Consider DurMab: anti-PD-L1 monoclonal antibody, for which the “Al[^18F]F-NOTA-PCP1 cell uptake” value in test [3] is recorded as 1.34 ± 0.09 %ID.
